The results in this text go back to ChEMBL document CHEMBL4828729, “MSBA-S - A pentacyclic sulfamate as a new option for radiotherapy of human breast cancer cells” (Eur J Med Chem, 2021).

For one test, the system named is BT-20. Kind of test: Cytotoxicity against human BT-20 cells assessed as reduction in cell viability measured after 96 hrs by SRB assay. The test is classed as functional, cell-based. As to conditions: BT-20, 96 h. An outline of the steps:
(§1)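 Compounds were prepared as 20 mM DMSO stocks and applied 24 h after seeding in 96-well plates at 1-100 (so in the source) for 96 h under standard conditions. Cells were fixed with 10% trichloroacetic acid, stained with 0.4% SRB, washed with 1% acetic acid and dissolved in 20 mM Tris base. Absorbance was read at 540 nm. IC50 is the half-maximal inhibitory concentration, with a cut-off of 50. Mean ± SD of at least three independent experiments.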

For a further test, the system named is MCF7. Put plainly: Cytotoxicity against human MCF7 cells assessed as reduction in cell viability measured after 96 hrs by SRB assay. The note with it: MCF7, 96 h. It is filed as functional, cell-based. An outline of the steps: as §1
Test [1] has as its system MDA-MB-231. Put plainly: Cytotoxicity against human MDA-MB-231 cells assessed as reduction in cell viability measured after 96 hrs by SRB assay. The test is classed as functional, cell-based. As to conditions: MDA-MB-231, 96 h. An outline of the steps: as §1
In test [2] the test system is Hs-578T. Kind of test: Cytotoxicity against human Hs-578T cells assessed as reduction in cell viability measured after 96 hrs by SRB assay. It is filed as functional, cell-based. An outline of the steps: as §1
In test [3] the test system is MDA-MB-231. Put plainly: Anticlonogenic activity against human MDA-MB-231 cells assessed as clonogenic survival rate at 10 uM measured after 24 hrs by giemsa staining based survival assay relative to control. The test is classed as functional. An outline of the steps:
(§2)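 Cells seeded in 6-well plates and treated 24 h after seeding for 24 h. They were then trypsinized, counted and reseeded at 300 or 600 cells per 75 cm² flask. Colonies grew for about 12-14 days before paraformaldehyde fixation and 10% Giemsa staining. Only colonies of more than about 50 cells were scored for surviving fraction relative to control. Mean +SD of three independent experiments.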

In test [4] the test system is Hs-578T. Kind of test: Anticlonogenic activity against human Hs-578T cells assessed as clonogenic survival rate at 10 uM measured after 24 hrs by giemsa staining based survival assay relative to control. The test is classed as functional. The method, boiled down: as §2
Test [5] relates to Hs-578T. Put plainly: Induction of apoptosis in human Hs-578T cells assessed as nuclei shrinkage at 10 uM measured after 72 hrs by DAPI staining based fluorescence microscopy relative to control. The test is classed as functional. The method, boiled down:
(§3)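 After 72 h treatment under standard conditions, cells were trypsinized and pelleted together with the culture supernatant. They were resuspended in PBS, fixed in 70% ethanol, cytospun onto slides and stained with DAPI for 5 min. Apoptotic cells were scored by nuclear shrinkage. Mean +SD of three independent experiments.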

Test [6] deals with MDA-MB-231. Put plainly: Induction of apoptosis in human MDA-MB-231 cells assessed as nuclei shrinkage at 10 uM measured after 72 hrs by DAPI staining based fluorescence microscopy relative to control. It is filed as functional. An outline of the steps: as §3
For test [7], the system named is Hs-578T. Kind of test: Induction of apoptosis in human Hs-578T cells assessed as necrotic cells at 10 uM measured after 24 hrs by Annexin V/propidium iodide staining based flow cytometry relative to control. The test is classed as functional. An outline of the steps: (§4)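 Cells were seeded in 6-well plates, grown 24 h and then treated for 24 h. They were resuspended in binding buffer (10 mM HEPES/NaOH, 140 mM NaCl, 5 mM CaCl₂, pH 7.4) and stained for 15 min with propidium iodide and/or Annexin V. Flow cytometry classified vital (Q3), necrotic (Q1), late apoptotic (Q2) and apoptotic (Q4) populations.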

Test [8] relates to Hs-578T. Kind of test: Induction of apoptosis in human Hs-578T cells assessed as early apoptotic cells at 10 uM measured after 24 hrs by Annexin V/propidium iodide staining based flow cytometry relative to control. The test is classed as functional. The method, boiled down:
as §4

The subject of test [9] is Hs-578T. Kind of test: Induction of apoptosis in human Hs-578T cells assessed as late apoptotic cells at 10 uM measured after 24 hrs by Annexin V/propidium iodide staining based flow cytometry relative to control. The test is classed as functional. An outline of the steps:
as §4

The subject of test [10] is MDA-MB-231. Kind of test: Induction of apoptosis in human MDA-MB-231 cells assessed as necrotic cells at 10 uM measured after 24 hrs by Annexin V/propidium iodide staining based flow cytometry relative to control. It is filed as functional. The method, boiled down:
as §4

The subject of test [11] is MDA-MB-231. Put plainly: Induction of apoptosis in human MDA-MB-231 cells assessed as early apoptotic cells at 10 uM measured after 24 hrs by Annexin V/propidium iodide staining based flow cytometry relative to control. It is filed as functional. The method, boiled down: as §4
The test system of test [12] is MDA-MB-231. Kind of test: Induction of apoptosis in human MDA-MB-231 cells assessed as late apoptotic cells at 10 uM measured after 24 hrs by Annexin V/propidium iodide staining based flow cytometry relative to control. It is filed as functional. The method, boiled down: as §4
The test system of test [13] is MDA-MB-231. Put plainly: Induction of apoptosis in human MDA-MB-231 cells assessed as increase in ROS production at 20 uM measured after 24 hrs by CM-H2DCFDA staining based flow cytometry analysis relative to control. It is filed as functional. As to conditions: dose 5 µM, in the assay text read “at 5 uM” for “at 20 uM”. The method, boiled down: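 Cells were plated in 6-well plates for 24 h, then treated for 24 h. They were loaded with 0.5 CM-H2DCFDA in PBS with CaCl₂/MgCl₂ for 30 min at 37 °C, washed, exposed to trypsin-EDTA (0.5%) for 3 min at 37 °C and detached with PBS. Fluorescence from dye conversion to chloromethyl-dichlorofluorescein was measured by flow cytometry. Values are fold change versus DMSO-treated cells.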

Test [14] concerns MDA-MB-231. Kind of test: Radiosensitization activity in human MDA-MB-231 cells assessed as ratio of DMSO treated surviving fraction to compound treated surviving fraction at 5 uM pre-incubated for 24 hrs prior to irradiation and measured by giemsa staining based assay. It is filed as functional. The method, boiled down:
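Cells were incubated for 24 h with 5 (so in the source) compound, then irradiated with 6, 10 or 14 Gy. Colonies of more than about 50 cells were counted after about 12-14 days with Giemsa staining and normalized to unirradiated controls. DMF is the surviving fraction of DMSO control cells divided by that of treated cells, reported at 10% survival.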

In test [15] the test system is MDA-MB-231. Put plainly: Anticlonogenic activity against human MDA-MB-231 cells assessed as clonogenic survival rate at 40 uM measured after 24 hrs by giemsa staining based survival assay relative to control. As to conditions: read-out: INH. It is filed as functional. The method, boiled down: as §2
Test [16] has as its system Hs-578T. Put plainly: Anticlonogenic activity against human Hs-578T cells assessed as clonogenic survival rate at 40 uM measured after 24 hrs by giemsa staining based survival assay relative to control. It is filed as functional. The method, boiled down:
as §2

Test [17] has as its system Hs-578T. Put plainly: Induction of apoptosis in human Hs-578T cells assessed as nuclei shrinkage at 40 uM measured after 72 hrs by DAPI staining based fluorescence microscopy relative to control. The test is classed as functional. The method, boiled down:
as §3

In test [18] the test system is MDA-MB-231. Kind of test: Induction of apoptosis in human MDA-MB-231 cells assessed as nuclei shrinkage at 40 uM measured after 72 hrs by DAPI staining based fluorescence microscopy relative to control. It is filed as functional. The method, boiled down:
as §3

The subject of test [19] is MDA-MB-231. Kind of test: Antimigratory activity against human MDA-MB-231 cells assessed as inhibition of cell migration measured by wound healing assay relative to control. The test is classed as functional.
Test [20] deals with MDA-MB-231 (Homo sapiens). Put plainly: Antimigratory activity against human MDA-MB-231 cells assessed as inhibition of cell migration measured by wound healing assay.
Test [21] has as its system Hs-578T. Kind of test: Induction of apoptosis in human Hs-578T cells assessed as nuclei shrinkage at 20 uM measured after 72 hrs by DAPI staining based fluorescence microscopy relative to control. It is filed as functional. An outline of the steps:
as §3

Activity calls are given as the source filed them.

Consider `CC1(C)CC[C@]2(C(=O)NCc3ccccc3)CC[C@]3(C)C(=CC[C@@H]4[C@@]5(C)C[C@@H](OS(N)(=O)=O)[C@H](OS(N)(=O)=O)C(C)(C)[C@@H]5CC[C@]43C)[C@@H]2C1`, for which the IC50 in the test with BT-20 turned out to be 5.8 µM; in the test on MCF7 it was 4.9 µM; in the test on MDA-MB-231 [1], 3.7 µM; in the test with Hs-578T [2], 3.8 µM. In addition, the inhibition at 10 µM in the test with MDA-MB-231 [3] is 42.1%; in the test with Hs-578T [4], 16.5%. Moreover, the Activity was determined as 22.1% in the test on Hs-578T [5]; 8.9% in the test on MDA-MB-231 [6]; 2.6% in the test on Hs-578T [7]; 8.7% with Hs-578T [8]; 44.4% in the test on Hs-578T [9]; 1.6% with MDA-MB-231 [10]. For the same molecule, the Activity with MDA-MB-231 [11] is 7.4%; in the test on MDA-MB-231 [12], 18.4%. Besides, the “fold change (FC)” value with MDA-MB-231 [13] is recorded as 5.7. The Ratio in the test on MDA-MB-231 [14] turned out to be 1.14.

Turning to `CC1(C)CC[C@]2(C(=O)NCc3ccccc3)CC[C@]3(C)C(=CC[C@@H]4[C@@]5(C)CC[C@H](OS(N)(=O)=O)C(C)(C)[C@@H]5CC[C@]43C)[C@@H]2C1`, the IC50 was 16.2 µM in the test with BT-20, > 50 µM with MCF7, > 50 µM in the test with MDA-MB-231 [1] and 15.8 µM in the test with Hs-578T [2]. Moreover, the clonogenic survival relative to control at 40 µM with MDA-MB-231 [15] turned out to be 80.6%. Moreover, the inhibition at 40 µM with Hs-578T [16] amounted to 73.1%. Besides, the Activity in the test on Hs-578T [17] amounted to 3.5%.

Regarding `CC(=O)[C@@H]1CC[C@]2(C(=O)NCc3ccccc3)CC[C@]3(C)[C@H](CC[C@@H]4[C@@]5(C)CC[C@H](OS(N)(=O)=O)C(C)(C)[C@@H]5CC[C@]43C)[C@@H]12`, the IC50 in the test on BT-20 is 32 µM; in the test with MCF7 it was 9.3 µM; in the test with MDA-MB-231 [1], > 50 µM; in the test on Hs-578T [2] it was 16.9 µM. The clonogenic survival relative to control at 40 µM with MDA-MB-231 [15] came to 80.6%. Also, in the test with Hs-578T [16], the inhibition at 40 µM amounted to 73.1%. The Activity came to 3.5% in the test with Hs-578T [17] and 2.1% with MDA-MB-231 [18].

For the molecule `C=C(C)[C@@H]1CC[C@]2(C(=O)O)CC[C@]3(C)[C@H](CC[C@@H]4[C@@]5(C)CC[C@H](O)C(C)(C)[C@@H]5CC[C@]43C)[C@@H]12`, the inhibition entry (with MDA-MB-231 [19]; in test [20]) was “Active” each time.

In the case of `C=C(C)[C@@H]1CC[C@]2(C(=O)NCc3ccccc3)CC[C@]3(C)[C@H](CC[C@@H]4[C@@]5(C)CC[C@H](OS(N)(=O)=O)C(C)(C)[C@@H]5CC[C@]43C)[C@@H]12`, the IC50 in the test with BT-20 came out at 16.2 µM; with MCF7, 7.5 µM; in the test with MDA-MB-231 [1] it was 15.2 µM; with Hs-578T [2] it was 18.8 µM. In addition, the clonogenic survival relative to control at 40 µM in the test with MDA-MB-231 [15] was 80.6%. The inhibition at 40 µM in the test with Hs-578T [16] was 73.1%. In addition, the Activity in the test with Hs-578T [17] is given as 3.5%; in the test with MDA-MB-231 [18] it was 2.1%.

For the molecule `CC1(C)CC[C@]2(C(=O)O)CC[C@]3(C)C(=CC[C@@H]4[C@@]5(C)CC[C@H](O)C(C)(C)[C@@H]5CC[C@]43C)[C@@H]2C1`, the inhibition entry with MDA-MB-231 [19] was “inactive”.

`C[C@H]1[C@H](C)CC[C@]2(C(=O)NCc3ccccc3)CC[C@]3(C)C(=CC[C@@H]4[C@@]5(C)CC[C@H](OS(N)(=O)=O)C(C)(C)[C@@H]5CC[C@]43C)[C@H]12`: the IC50 in the test with BT-20 worked out at 16.2 µM. Further, in the test with MDA-MB-231 [15], the clonogenic survival relative to control at 40 µM stood at 80.6%. Also, the inhibition at 40 µM with Hs-578T [16] amounted to 73.1%. The Activity in the test on Hs-578T [21] was 3.5%.
